We go through 22 compounds from ChEMBL document CHEMBL1144515, “Synthesis, in vitro evaluation, and SAR studies of a potential antichagasic 1H-pyrazolo[3,4-b]pyridine series” (Bioorg Med Chem, 2007).

≈ marks a conversion by molar mass, not a printed value. Some results are limits rather than exact numbers.

This test relates to Trypanosoma cruzi. Kind of test: Antiparasitic activity against Trypanosoma cruzei Y blood stream trypomastigotes. In kind it is functional, organism-based. The method, boiled down:
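Mouse infected blood diluted with healthy mouse blood and fetal bovine serum to about 106 trypomastigotes/mL; compounds from DMSO stocks added at final 10, 100, 250, 500 and 1000 µg/mL. Incubated 4 °C, 24 h with constant shaking; untreated and crystal violet-treated controls; triplicate. Trypomastigotes counted, % lysis versus untreated; IC50 taken as 50% activity concentration.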
Turning to `Cc1nn(-c2ccccc2)c2nc(-c3ccccc3)cc(C(=O)NN)c12`, the IC50 is 782 µg/mL (≈ 2280 µM).
Take `Cc1nn(-c2ccccc2)c2nc(-c3ccc(Cl)cc3)cc(C(=O)N/N=C\c3ccc(O)cc3)c12`: inhibition was half-maximal at 71.8 µg/mL (≈ 149 µM) (IC50).
As to `Cc1nn(-c2ccccc2)c2nc(-c3ccc(Cl)cc3)cc(C(=O)N/N=C\c3ccc([N+](=O)[O-])cc3)c12`, the midpoint of inhibition, the IC50, lay at 108 µg/mL (≈ 212 µM).
In the case of `COc1ccc(-c2cc(C(=O)N/N=C\c3ccc([N+](=O)[O-])cc3)c3c(C)nn(-c4ccccc4)c3n2)cc1`, the IC50 was above 1500 µg/mL.
As for `Cc1nn(-c2ccccc2)c2nc(-c3ccc(C#N)cc3)cc(C(=O)N/N=C\c3ccc([N+](=O)[O-])cc3)c12`, the figure is 37.3 µg/mL (≈ 74.4 µM).
On to `CCOc1ccc(-c2cc(C(=O)NN)c3c(C)nn(-c4ccccc4)c3n2)cc1`, for which the IC50 was 439 µg/mL (≈ 1130 µM).
In the case of `Cc1nn(-c2ccccc2)c2nc(-c3ccccc3)cc(C(=O)N/N=C\c3ccccc3)c12` it was 205 µg/mL (≈ 476 µM); in that of `Cc1nn(-c2ccccc2)c2nc(-c3ccc([N+](=O)[O-])cc3)cc(C(=O)NN)c12`, 533 µg/mL (≈ 1370 µM).
In the case of `CCOc1ccc(-c2cc(C(=O)N/N=C\c3ccc(O)cc3)c3c(C)nn(-c4ccccc4)c3n2)cc1` it was 170 µg/mL (≈ 345 µM).
In turn, `Cc1nn(-c2ccccc2)c2nc(-c3ccc(C#N)cc3)cc(C(=O)N/N=C\c3ccc(O)cc3)c12` had an IC50 of 260 µg/mL (≈ 551 µM). Compared with the last compound, the IC50 is about 1.5-fold higher.
As for `COc1ccc(-c2cc(C(=O)N/N=C\c3ccc(O)cc3)c3c(C)nn(-c4ccccc4)c3n2)cc1`, 332 µg/mL (≈ 694 µM) corresponded to half-maximal inhibition (IC50).
In turn, `Cc1nn(-c2ccccc2)c2nc(-c3ccc(Cl)cc3)cc(C(=O)N/N=C\c3ccc(F)cc3)c12` had an IC50 of 197 µg/mL (≈ 407 µM).
In the case of `COc1ccc(-c2cc(C(=O)N/N=C\c3ccc(F)cc3)c3c(C)nn(-c4ccccc4)c3n2)cc1` it was 1460 µg/mL (≈ 3050 µM).
`CCOc1ccc(-c2cc(C(=O)N/N=C\c3ccc(F)cc3)c3c(C)nn(-c4ccccc4)c3n2)cc1` registered an IC50 of 39.3 µg/mL (≈ 79.6 µM).
`Cc1nn(-c2ccccc2)c2nc(-c3ccccc3)cc(C(=O)N/N=C\c3ccc(F)cc3)c12`: the IC50 turned out to be 88.9 µg/mL (≈ 198 µM).
Compound `Cc1nn(-c2ccccc2)c2nc(-c3ccccc3)cc(C(=O)N/N=C\c3ccc([N+](=O)[O-])cc3)c12` had an IC50 of 95.3 µg/mL (≈ 200 µM).
As for `Cc1nn(-c2ccccc2)c2nc(-c3ccccc3)cc(C(=O)N/N=C\c3ccc(O)cc3)c12`, the figure is 1.9 µg/mL (≈ 4.25 µM); as for `Cc1nn(-c2ccccc2)c2nc(-c3ccc(Cl)cc3)cc(C(=O)NN)c12`, 211 µg/mL (≈ 558 µM); as for `CCOc1ccc(-c2cc(C(=O)N/N=C\c3ccc([N+](=O)[O-])cc3)c3c(C)nn(-c4ccccc4)c3n2)cc1`, 1180 µg/mL (≈ 2260 µM).
Take `Cc1nn(-c2ccccc2)c2nc(-c3ccc(C#N)cc3)cc(C(=O)NN)c12`: inhibition was half-maximal at 341 µg/mL (≈ 926 µM) (IC50).
For `Cc1nn(-c2ccccc2)c2nc(-c3ccc(C#N)cc3)cc(C(=O)N/N=C\c3ccc(F)cc3)c12`, the IC50 is 378 µg/mL (≈ 797 µM).
`COc1ccc(-c2cc(C(=O)NN)c3c(C)nn(-c4ccccc4)c3n2)cc1` yielded an IC50 of 781 µg/mL (≈ 2090 µM).

For orientation: IC50 means the concentration that inhibits the measured activity by half. A higher IC50 goes with a need for much substance.
